One may read the IC50 as the point on the concentration scale where inhibition reaches its midpoint. High values mean weaker potency in that assay, low ones greater potency in that assay. Usually CC50 stands for the concentration giving 50% cytotoxicity.

Data set [1] relates to Trichomonas vaginalis. The experiment in a line: Antiparasitic activity against Trichomonas vaginalis GT3 trophozoites after 48 hrs by […]. In kind it is functional, organism-based. The conditions noted are these: GT3, 48 h. In short, it runs like this: (§1)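 Axenic trophozoites grown in modified TYI-S-33 with 10% calf serum and bovine bile; exposed 48 h at 37 °C to increasing compound concentrations, DMSO as negative control. Then washed, subcultured 48 h in fresh drug-free medium and counted. IC50 by Probit analysis; triplicate, repeated at least twice.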

Data set [2] can be described thus: Cytotoxicity against MDCK cells after 72 hrs by MTT assay. It is filed as cell-based, Canis lupus familiaris. The conditions noted are these: dog. In short, it runs like this:
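MDCK cells in DMEM with 10% FBS and penicillin/streptomycin, 37 °C, 5% CO2. 1.5×10⁴ cells/well seeded; above 80% confluence, medium replaced and compounds added from 6.25 upward, DMSO final 0.05%. After 72 h, MTT added for 4 h at 37 °C. Formazan dissolved in acidified isopropanol (0.4 N HCl), OD 540 nm; untreated cells as negative control; CC50 calculated.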

A short description of data set [3]: Selectivity index, ratio of CC50 for MDCK cells to IC50 for Trichomonas vaginalis GT3 trophozoites. In kind it is functional.
Data set [4] is described as follows: Selectivity index, ratio of CC50 for MDCK cells to IC50 for Giardia intestinalis IMSS:0696 trophozoites. In kind it is functional.
A short description of data set [5]: Selectivity index, ratio of CC50 for MDCK cells to IC50 for Entamoeba histolytica HM-1:IMSS trophozoites. In kind it is functional.
The test system of data set [6] is Giardia intestinalis. As to the kind of experiment: Antiparasitic activity against Giardia intestinalis IMSS:0696 trophozoites after 48 hrs by […]. The conditions noted are these: Giardia duodenalis, IMSS:0696, 48 h. In kind it is functional, organism-based. The method in brief:
as §1

Data set [7] has as its system Entamoeba histolytica. The experiment in a line: Amebicidal activity against Entamoeba histolytica HM-1:IMSS trophozoites after 48 hrs by […]. In kind it is functional, organism-based. The method in brief:
as §1

The test system of data set [8] is Entamoeba histolytica. The experiment in a line: Ratio of 2-methyl-4(5)-nitroimidazole IC50 to compound IC50 for Entamoeba histolytica HM-1:IMSS trophozoites. It is filed as functional.
Data set [9] deals with Trichomonas vaginalis. The experiment in a line: Ratio of Benznidazole IC50 to compound IC50 for Trichomonas vaginalis GT3 trophozoites. In kind it is functional.
Data set [10] relates to Trichomonas vaginalis. As to the kind of experiment: Ratio of 2-methyl-4(5)-nitroimidazole IC50 to compound IC50 for Trichomonas vaginalis GT3 trophozoites. In kind it is functional.
The subject of data set [11] is Giardia intestinalis. As to the kind of experiment: Ratio of Benznidazole IC50 to compound IC50 for Giardia intestinalis IMSS:0696 trophozoites. It is filed as functional, Giardia duodenalis.
Data set [12] relates to Giardia intestinalis. The experiment in a line: Ratio of 2-methyl-4(5)-nitroimidazole IC50 to compound IC50 for Giardia intestinalis IMSS:0696 trophozoites. It is filed as functional, Giardia duodenalis.

For the molecule `Cc1nc([N+](=O)[O-])cn1S(=O)(=O)c1ccccc1`, the IC50 came to 12.5 µM with Trichomonas vaginalis [1], 12 µM in the data set with Giardia intestinalis [6] and 6.74 µM in the data set with Entamoeba histolytica [7]. Moreover, the CC50 at 72 h in data set [2] is 1270 µM. Moreover, the “Ratio CC50/IC50” value in data set [3] is reported as 101; in [4], 106; in data set [5], 188.

With `Cc1nc([N+](=O)[O-])cn1CC(=O)Nc1cccc(C(F)(F)F)c1`, the IC50 in the data set with Trichomonas vaginalis [1] was determined as 67.4 µM; with Giardia intestinalis [6], 37.6 µM; in the data set on Entamoeba histolytica [7], 29.1 µM. For the same molecule, the CC50 at 72 h in data set [2] is 435 µM. The entries for the “Ratio CC50/IC50” value in data set [3], in data set [4] and in data set [5] were 6, 12 and 15, respectively.

Regarding `Cc1ccc(S(=O)(=O)n2cc([N+](=O)[O-])nc2C)cc1`, in the data set with Entamoeba histolytica [8], the “Ratio IC50” value is on record as 2. For the same molecule, the IC50 was 9.96 µM in the data set on Trichomonas vaginalis [1], 14 µM in the data set on Giardia intestinalis [6] and 3.55 µM in the data set on Entamoeba histolytica [7]. In data set [2], this molecule gave a CC50 at 72 h of 988 µM. Moreover, the “Ratio CC50/IC50” value in data set [3] was found to be 99; in data set [4] it was 71; in [5] it was 278.

For `Cc1nc([N+](=O)[O-])cn1CC(=O)Nc1ccc(Cl)cc1`, the IC50 in the data set with Trichomonas vaginalis [1] amounted to 9.18 µM; in the data set on Giardia intestinalis [6], 16 µM; in the data set on Entamoeba histolytica [7], 18.1 µM. In addition, the midpoint of cytotoxicity in data set [2], the CC50 at 72 h, lay at 642 µM. The entries for the “Ratio CC50/IC50” value in [3], in data set [4] and in [5] were 70, 40 and 35, respectively. The “Ratio IC50” value in the data set on Trichomonas vaginalis [9] was determined as 2; in the data set with Trichomonas vaginalis [10], 5.

Take `Cc1nc([N+](=O)[O-])cn1CC(=O)Nc1ccccc1`: the IC50 in the data set with Trichomonas vaginalis [1] was found to be 24.6 µM; in the data set on Giardia intestinalis [6], 49.1 µM; in the data set on Entamoeba histolytica [7] it was 26.6 µM. Besides, the CC50 at 72 h in [2] came out at 1140 µM. In addition, the “Ratio CC50/IC50” value came to 46 in data set [3], 23 in data set [4] and 43 in data set [5].

Consider `O=C(Cn1ccnc1[N+](=O)[O-])NCc1ccccc1` [BENZNIDAZOLE], for which the figures for the IC50 in the data set with Trichomonas vaginalis [1], with Giardia intestinalis [6] and in the data set with Entamoeba histolytica [7] were 18.6 µM, 22.6 µM and 4.27 µM, respectively.

As for `Cc1nc([N+](=O)[O-])cn1S(=O)(=O)c1ccc(Cl)cc1`, the IC50 in the data set on Trichomonas vaginalis [1] worked out at 7.62 µM; in the data set on Giardia intestinalis [6], 15.3 µM; in the data set with Entamoeba histolytica [7], 4.03 µM. For the same molecule, half-maximal cytotoxicity in data set [2] (CC50 at 72 h) was put at 578 µM. For the same molecule, the “Ratio CC50/IC50” value in [3] amounted to 76; in [4], 38; in data set [5] it was 144.

With `Cc1nc([N+](=O)[O-])cn1CC(=O)Nc1ccc(C#N)cc1`, the IC50 with Trichomonas vaginalis [1] was 14.2 µM; with Giardia intestinalis [6] it was 11.2 µM; in the data set with Entamoeba histolytica [7], 41.2 µM. Half-maximal cytotoxicity in data set [2] (CC50 at 72 h) was put at 672 µM. Also, the “Ratio CC50/IC50” value stood at 47 in [3], 60 in data set [4] and 16 in data set [5]. Moreover, the “Ratio IC50” value in the data set on Trichomonas vaginalis [10] was 3; in the data set on Giardia intestinalis [11], 2.

With `Cc1nc([N+](=O)[O-])cn1S(=O)(=O)c1ccc([N+](=O)[O-])cc1`, the “Ratio IC50” value in the data set with Giardia intestinalis [12] came out at 2; in the data set on Trichomonas vaginalis [9], 6; in the data set on Trichomonas vaginalis [10], 14; with Giardia intestinalis [11], 2. Further, the results for the concentration for half-maximal inhibition (IC50) in the data set with Trichomonas vaginalis [1], with Giardia intestinalis [6] and with Entamoeba histolytica [7] were 2.93 µM, 7.5 µM and 7.28 µM, respectively. In data set [2], this molecule showed a CC50 at 72 h of 611 µM. For the same molecule, the “Ratio CC50/IC50” value in [3] is 209; in data set [4] it was 82; in [5] it was 84.

As to `Cc1nc([N+](=O)[O-])cn1CC(=O)NCc1ccccc1`, the “Ratio IC50” value with Entamoeba histolytica [8] came out at 2; with Trichomonas vaginalis [9], 2; in the data set on Trichomonas vaginalis [10], 5. Also, the IC50 in the data set on Trichomonas vaginalis [1] is 7.98 µM; with Giardia intestinalis [6], 17.7 µM; with Entamoeba histolytica [7], 3.96 µM. In data set [2], half-maximal cytotoxicity (CC50 at 72 h) was put at 77.5 µM. Besides, the “Ratio CC50/IC50” value in data set [3] came to 10; in data set [4] it was 4; in data set [5], 20.

On to `Cc1nc([N+](=O)[O-])cn1CC(=O)Nc1ccc(F)cc1`, for which the IC50 was 5.61 µM in the data set with Trichomonas vaginalis [1], 21 µM in the data set with Giardia intestinalis [6] and 11.2 µM with Entamoeba histolytica [7]. The molecule also displayed a CC50 at 72 h in data set [2] of 828 µM. For the same molecule, the “Ratio CC50/IC50” value in [3] was found to be 148; in data set [4] it was 39; in data set [5], 74. For the same molecule, the “Ratio IC50” value is recorded as 3 with Trichomonas vaginalis [9] and 6 in the data set with Trichomonas vaginalis [10].

With `Cc1nc([N+](=O)[O-])cn1CC(=O)Nc1ccc([N+](=O)[O-])cc1`, the IC50 stood at 6.63 µM in the data set with Trichomonas vaginalis [1], 15.4 µM with Giardia intestinalis [6] and 15.3 µM with Entamoeba histolytica [7]. The midpoint of cytotoxicity in data set [2], the CC50 at 72 h, lay at 798 µM. Further, the “Ratio CC50/IC50” value in data set [3] is reported as 120; in [4], 52; in data set [5] it was 52.

For `Cc1nc([N+](=O)[O-])cn1CC(=O)Nc1c(Cl)cccc1Cl`, the IC50 was determined as 37 µM with Trichomonas vaginalis [1], 22 µM in the data set on Giardia intestinalis [6] and 25.3 µM in the data set with Entamoeba histolytica [7]. In data set [2], this molecule returned a CC50 at 72 h of 396 µM. Besides, the figures for the “Ratio CC50/IC50” value in [3], in [4] and in data set [5] were 11, 18 and 16, respectively.

For the molecule `COc1ccc(S(=O)(=O)n2cc([N+](=O)[O-])nc2C)cc1`, the “Ratio IC50” value in the data set on Giardia intestinalis [12] and in the data set with Giardia intestinalis [11] was 2 throughout. In addition, the half-maximal inhibitory concentration (IC50) turned out to be 8.41 µM with Trichomonas vaginalis [1], 6.55 µM in the data set with Giardia intestinalis [6] and 8.56 µM in the data set on Entamoeba histolytica [7]. Besides, the CC50 at 72 h in [2] came out at 321 µM. Besides, the “Ratio CC50/IC50” value in data set [3] is recorded as 38; in [4], 49; in [5] it was 38.

As to `Cc1nc([N+](=O)[O-])cn1S(=O)(=O)c1ccc(F)cc1`, the IC50 in the data set with Trichomonas vaginalis [1] was determined as 11.5 µM; in the data set on Giardia intestinalis [6], 10.6 µM; in the data set on Entamoeba histolytica [7], 4.44 µM. The molecule further displayed a CC50 at 72 h in [2] of 813 µM. The figures for the “Ratio CC50/IC50” value in data set [3], in data set [4] and in [5] were 71, 77 and 183, respectively.

For `Cc1ncc([N+](=O)[O-])n1CCO` [METRONIDAZOLE], the values for the IC50 with Trichomonas vaginalis [1] and in the data set on Giardia intestinalis [6] were 0.29 µM and 5.36 µM, respectively. The CC50 at 72 h in [2] came to 68 µM.

In the case of `CC(=O)Nc1ccc(S(=O)(=O)n2cc([N+](=O)[O-])nc2C)cc1`, in the data set on Entamoeba histolytica [8], the “Ratio IC50” value was 2. In addition, the IC50 in the data set on Trichomonas vaginalis [1] was 8.73 µM; with Giardia intestinalis [6], 20.2 µM; in the data set on Entamoeba histolytica [7] it was 3.89 µM. Besides, the CC50 at 72 h in [2] was determined as 1030 µM. Besides, the “Ratio CC50/IC50” value in data set [3] was determined as 118; in data set [4], 51; in [5], 265.

Values taken from ChEMBL document CHEMBL1152893, “Synthesis and in vitro trichomonicidal, giardicidal and amebicidal activity of N-acetamide(sulfonamide)-2-methyl-4-nitro-1H-imidazoles” (Eur J Med Chem, 2009).
